This is an account of results in ChEMBL document CHEMBL1151705, “Novel azalides derived from 16-membered macrolides. Part II: Isolation of the linear 9-formylcarboxylic acid and its sequential macrocyclization with an amino alcohol or an azidoamine” (2008).

What all share (type): functional
Experiment [1] deals with Staphylococcus aureus. Briefly: Antimicrobial activity against drug-susceptible Staphylococcus aureus 209P JC-1 after 20 hrs by agar dilution method. The conditions noted are these: Staphylococcus aureus, 209P, 20 h; read-out: MIC. An outline of the steps:
(§1)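 Agar dilution MIC. S. aureus seed culture was grown in sensitivity test broth. Cell suspension (about 10⁶ CFU/ml) was inoculated onto sensitivity disk agar with 5% horse blood and incubated at 37 °C for 20 h. MIC was the lowest drug concentration that prevented visible growth.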
(In agar dilution, organisms are placed on agar that contains the substance at set levels.)

The subject of experiment [2] is Staphylococcus aureus. Briefly: Antimicrobial activity against Staphylococcus aureus 5 expressing inducible ermB after 20 hrs by agar dilution method. The conditions noted are these: Staphylococcus aureus, 20 h; read-out: MIC. An outline of the steps: as §1
For experiment [3], the system named is Staphylococcus aureus. Briefly: Antimicrobial activity against drug-susceptible Staphylococcus aureus 2 after 20 hrs by agar dilution method. The following applies: Staphylococcus aureus, 20 h; read-out: MIC. An outline of the steps:
as §1

Experiment [4] has as its system Streptococcus pneumoniae. Briefly: Antimicrobial activity against Streptococcus pneumoniae 9 expressing mefA after 20 hrs by agar dilution method. The following applies: Streptococcus pneumoniae, 20 h; read-out: MIC. An outline of the steps:
(§2)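 Streptococci, H. influenzae and M. catarrhalis were precultured on blood agar plates. Suspensions of about 10⁶ CFU/ml were inoculated onto sensitivity disk agar supplemented with 5% horse blood and incubated at 37 °C for 20 h. MIC was read as the lowest drug concentration with no visible growth.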

The subject of experiment [5] is Streptococcus pneumoniae. Briefly: Antimicrobial activity against Streptococcus pneumoniae 7 expressing inducible ermB after 20 hrs by agar dilution method. The conditions noted are these: Streptococcus pneumoniae, 20 h; read-out: MIC. An outline of the steps: as §2
For experiment [6], the system named is Streptococcus pneumoniae. Briefly: Antimicrobial activity against drug-susceptible Streptococcus pneumoniae DP1 Type1 after 20 hrs by agar dilution method. The following applies: Streptococcus pneumoniae, 20 h; read-out: MIC. An outline of the steps:
as §2

In experiment [7] the test system is Streptococcus pneumoniae. The experiment in a line: Antimicrobial activity against Streptococcus pneumoniae 10 expressing mefA after 20 hrs by agar dilution method. The following applies: Streptococcus pneumoniae, 20 h; read-out: MIC. The method in brief: as §2
Experiment [8] concerns Streptococcus pyogenes. Briefly: Antimicrobial activity against drug-susceptible Streptococcus pyogenes 1 after 20 hrs by agar dilution method. The following applies: Streptococcus pyogenes, 20 h; read-out: MIC. The method in brief: as §2
Experiment [9] relates to Streptococcus pyogenes. The experiment in a line: Antimicrobial activity against Streptococcus pyogenes 3 expressing mefA after 20 hrs by agar dilution method. The conditions noted are these: Streptococcus pyogenes, 20 h; read-out: MIC. The method in brief:
as §2

The subject of experiment [10] is Haemophilus influenzae. Briefly: Antimicrobial activity against drug-susceptible Haemophilus influenzae 4 after 20 hrs by agar dilution method. The conditions noted are these: Haemophilus influenzae, 20 h; read-out: MIC. The method in brief: as §2
Experiment [11] relates to Streptococcus pyogenes. Briefly: Antimicrobial activity against Streptococcus pyogenes 2 constitutively expressing ermB after 20 hrs by agar dilution method. An outline of the steps: as §2
The subject of experiment [12] is Haemophilus influenzae. Briefly: Antimicrobial activity against drug-susceptible Haemophilus influenzae 2 after 20 hrs by agar dilution method. The following applies: Haemophilus influenzae, 20 h; read-out: MIC. The method in brief:
as §2

In experiment [13] the test system is Streptococcus pneumoniae. The experiment in a line: Antimicrobial activity against Streptococcus pneumoniae 8 expressing inducible ermB after 20 hrs by agar dilution method. The following applies: Streptococcus pneumoniae, 20 h; read-out: MIC. An outline of the steps:
as §2

Experiment [14] concerns Moraxella catarrhalis. Briefly: Antimicrobial activity against drug-susceptible Moraxella catarrhalis 1 after 20 hrs by agar dilution method. The conditions noted are these: Moraxella catarrhalis, 20 h; read-out: MIC. The method in brief:
as §2

Experiment [15] has as its system Streptococcus pneumoniae. Briefly: Antimicrobial activity against Streptococcus pneumoniae 6 constitutively expressing ermB after 20 hrs by agar dilution method. The following applies: Streptococcus pneumoniae, 20 h; read-out: MIC. The method in brief: as §2
The subject of experiment [16] is Staphylococcus aureus. Briefly: Antimicrobial activity against drug-susceptible Staphylococcus aureus 3 after 20 hrs by agar dilution method. The conditions noted are these: Staphylococcus aureus, 20 h; read-out: MIC. The method in brief: as §1
In experiment [17] the test system is Staphylococcus aureus. Briefly: Antimicrobial activity against Staphylococcus aureus 6 expressing inducible ermB after 20 hrs by agar dilution method. An outline of the steps: as §1
The test system of experiment [18] is Staphylococcus aureus. The experiment in a line: Antimicrobial activity against Staphylococcus aureus 4 constitutively expressing ermA after 20 hrs by agar dilution method. An outline of the steps:
as §1

Experiment [19] relates to Haemophilus influenzae. Briefly: Antimicrobial activity against drug-susceptible Haemophilus influenzae 1 after 20 hrs by agar dilution method. The following applies: Haemophilus influenzae, 20 h; read-out: MIC. The method in brief: as §2
The subject of experiment [20] is Haemophilus influenzae. The experiment in a line: Antimicrobial activity against drug-susceptible Haemophilus influenzae 3 after 20 hrs by agar dilution method. The conditions noted are these: Haemophilus influenzae, 20 h; read-out: MIC. The method in brief: as §2
The subject of experiment [21] is Moraxella catarrhalis. The experiment in a line: Antimicrobial activity against drug-susceptible Moraxella catarrhalis 2 after 20 hrs by agar dilution method. The following applies: Moraxella catarrhalis, 20 h; read-out: MIC. The method in brief: as §2
Experiment [22] has as its system Streptococcus pneumoniae. Briefly: Antimicrobial activity against Streptococcus pneumoniae 5 constitutively expressing ermB/mefA after 20 hrs by agar dilution method. The conditions noted are these: Streptococcus pneumoniae, 20 h; read-out: MIC. The method in brief:
as §2

In experiment [23] the test system is Streptococcus pneumoniae. Briefly: Antimicrobial activity against drug-susceptible Streptococcus pneumoniae 2 after 20 hrs by agar dilution method. The following applies: Streptococcus pneumoniae, 20 h; read-out: MIC. An outline of the steps:
as §2

In brackets after ≈: the same amount, converted by molar mass. Some results are limits rather than exact numbers.

For the compound `CCOC(=O)[C@H]1[C@H](C)O[C@@H](O[C@H]2[C@H](N(C)C)[C@@H](O)[C@H](O[C@H]3[C@@H](CC=O)C[C@@H](C)[C@@H](OC(C)=O)CN(CCCCc4ccccc4)CCN(C)C(=O)C[C@@H](OC(=O)CC)[C@@H]3OC)O[C@@H]2C)C[C@@]1(C)OC(C)=O`, the MIC with Staphylococcus aureus [1] is 1 µg/mL (≈ 0.994 µM); in the experiment with Staphylococcus aureus [2], 1 µg/mL (≈ 0.994 µM); with Staphylococcus aureus [3], 2 µg/mL (≈ 1.99 µM); with Streptococcus pneumoniae [4], 1 µg/mL (≈ 0.994 µM); in the experiment with Streptococcus pneumoniae [5], greater than 128 µg/mL; with Streptococcus pneumoniae [6], 0.5 µg/mL (≈ 0.497 µM). The MIC is 1 µg/mL (≈ 0.994 µM) in the experiment on Streptococcus pneumoniae [7]; 0.5 µg/mL (≈ 0.497 µM) with Streptococcus pyogenes [8]; 1 µg/mL (≈ 0.994 µM) with Streptococcus pyogenes [9]; 16 µg/mL (≈ 15.9 µM) in the experiment with Haemophilus influenzae [10]; greater than 128 µg/mL against Streptococcus pyogenes [11]; 4 µg/mL (≈ 3.98 µM) in the experiment with Haemophilus influenzae [12]. Besides, the MIC in the experiment with Streptococcus pneumoniae [13] is greater than 128 µg/mL; with Moraxella catarrhalis [14], 1 µg/mL (≈ 0.994 µM); in the experiment on Streptococcus pneumoniae [15] it was greater than 128 µg/mL; in the experiment with Staphylococcus aureus [16], 1 µg/mL (≈ 0.994 µM); against Staphylococcus aureus [17], 2 µg/mL (≈ 1.99 µM); with Staphylococcus aureus [18] it was greater than 128 µg/mL. Also, the MIC is greater than 128 µg/mL in the experiment on Haemophilus influenzae [19]; 16 µg/mL (≈ 15.9 µM) with Haemophilus influenzae [20]; 1 µg/mL (≈ 0.994 µM) in the experiment on Moraxella catarrhalis [21]; greater than 128 µg/mL with Streptococcus pneumoniae [22]; 1 µg/mL (≈ 0.994 µM) in the experiment with Streptococcus pneumoniae [23].
`CCOC(=O)[C@H]1[C@H](C)O[C@@H](O[C@H]2[C@H](N(C)C)[C@@H](O)[C@H](O[C@H]3[C@@H](CC=O)C[C@@H](C)[C@@H](OC(C)=O)CN(C)CCN(CCCCc4ccccc4)C(=O)C[C@@H](OC(=O)CC)[C@@H]3OC)O[C@@H]2C)C[C@@]1(C)OC(C)=O`: the MIC with Staphylococcus aureus [1] worked out at 1 µg/mL (≈ 0.994 µM); in the experiment with Staphylococcus aureus [2], 0.5 µg/mL (≈ 0.497 µM); in the experiment with Staphylococcus aureus [3], 2 µg/mL (≈ 1.99 µM); in the experiment on Streptococcus pneumoniae [4], 0.5 µg/mL (≈ 0.497 µM); with Streptococcus pneumoniae [5], 16 µg/mL (≈ 15.9 µM); in the experiment on Streptococcus pneumoniae [6], 0.13 µg/mL (≈ 0.129 µM). The MIC with Streptococcus pneumoniae [7] is 0.5 µg/mL (≈ 0.497 µM); in the experiment on Streptococcus pyogenes [8] it was 0.5 µg/mL (≈ 0.497 µM); in the experiment on Streptococcus pyogenes [9], 2 µg/mL (≈ 1.99 µM); in the experiment with Haemophilus influenzae [10], 16 µg/mL (≈ 15.9 µM); in the experiment with Streptococcus pyogenes [11], greater than 128 µg/mL; in the experiment with Haemophilus influenzae [12] it was 8 µg/mL (≈ 7.95 µM). Besides, the MIC in the experiment on Streptococcus pneumoniae [13] was 16 µg/mL (≈ 15.9 µM); in the experiment with Moraxella catarrhalis [14], 1 µg/mL (≈ 0.994 µM); in the experiment on Streptococcus pneumoniae [15], greater than 128 µg/mL; in the experiment on Staphylococcus aureus [16] it was 1 µg/mL (≈ 0.994 µM); against Staphylococcus aureus [17], 1 µg/mL (≈ 0.994 µM); in the experiment with Staphylococcus aureus [18], greater than 128 µg/mL. For the same compound, the MIC in the experiment with Haemophilus influenzae [19] is greater than 128 µg/mL; in the experiment on Haemophilus influenzae [20] it was greater than 128 µg/mL; in the experiment on Moraxella catarrhalis [21] it was 2 µg/mL (≈ 1.99 µM); with Streptococcus pneumoniae [22], greater than 128 µg/mL; in the experiment with Streptococcus pneumoniae [23], 0.5 µg/mL (≈ 0.497 µM).
As for `CCOC(=O)[C@H]1[C@H](C)O[C@@H](O[C@H]2[C@H](N(C)C)[C@@H](O)[C@H](O[C@H]3[C@@H](CC=O)C[C@@H](C)[C@@H](O)CN(CCCCc4ccccc4)CCC[C@@H](C)OC(=O)C[C@@H](OC(=O)CC)[C@@H]3OC)O[C@@H]2C)C[C@@]1(C)OC(C)=O`, the MIC in the experiment on Staphylococcus aureus [1] is 0.25 µg/mL (≈ 0.252 µM); in the experiment with Staphylococcus aureus [2], 0.25 µg/mL (≈ 0.252 µM); in the experiment with Staphylococcus aureus [3], 1 µg/mL (≈ 1.01 µM); in the experiment on Streptococcus pneumoniae [4], 0.13 µg/mL (≈ 0.131 µM); with Streptococcus pneumoniae [5], 1 µg/mL (≈ 1.01 µM); in the experiment with Streptococcus pneumoniae [6], 0.06 µg/mL (≈ 0.0604 µM). For the same compound, the MIC in the experiment with Streptococcus pneumoniae [7] was determined as 0.06 µg/mL (≈ 0.0604 µM); in the experiment with Streptococcus pyogenes [8], 0.13 µg/mL (≈ 0.131 µM); with Streptococcus pyogenes [9], 0.25 µg/mL (≈ 0.252 µM); with Haemophilus influenzae [10], 16 µg/mL (≈ 16.1 µM); against Streptococcus pyogenes [11] it was 64 µg/mL (≈ 64.4 µM); in the experiment on Haemophilus influenzae [12], 0.5 µg/mL (≈ 0.503 µM). Also, the MIC with Streptococcus pneumoniae [13] is 1 µg/mL (≈ 1.01 µM); in the experiment on Moraxella catarrhalis [14], 0.25 µg/mL (≈ 0.252 µM); in the experiment on Streptococcus pneumoniae [15], 64 µg/mL (≈ 64.4 µM); with Staphylococcus aureus [16] it was 0.25 µg/mL (≈ 0.252 µM); against Staphylococcus aureus [17], 0.5 µg/mL (≈ 0.503 µM); against Staphylococcus aureus [18], greater than 128 µg/mL. For the same compound, the MIC in the experiment with Haemophilus influenzae [19] was 32 µg/mL (≈ 32.2 µM); in the experiment with Haemophilus influenzae [20] it was 8 µg/mL (≈ 8.05 µM); in the experiment with Moraxella catarrhalis [21], 0.5 µg/mL (≈ 0.503 µM); with Streptococcus pneumoniae [22], greater than 128 µg/mL; with Streptococcus pneumoniae [23], 0.06 µg/mL (≈ 0.0604 µM).
